Measured values as given in ChEMBL document CHEMBL1145212, “Fluorinated diaryl sulfides as serotonin transporter ligands: synthesis, structure-activity relationship study, and in vivo evaluation of fluorine-18-labeled compounds as PET imaging agents” (J Med Chem, 2005).

Legend:
Conditions in all cases: tested as the 18F-labelled form
[1] = species on record: Rattus norvegicus; assay: Regional uptake of [18F]-AFA in blood of rat pretreated with compound GBR-12935; n=3; type: functional, organism-based
Outline: (§1)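 Male Sprague-Dawley rats, three per group, received blocker (2 mg/kg iv in saline) or saline only (controls) 10–15 min before about 20 µCi of tail-vein F-18 radioligand. Killed 60 min after tracer. Blood and brain regions weighed and gamma-counted. %ID/g was decay- and tail-corrected; mean ± SD.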

[2] = target: Sodium-dependent serotonin transporter (Rattus norvegicus) (UniProt P31652); assay: Specific binding of [18F]AFA in rat frontal cortex after citalopram treatment; n=3; type: functional, tissue-based
Outline: (§2)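 Rats, three per group, were pretreated iv with blocker at 2 mg/kg in saline, or with saline as control, 10–15 min before tail-vein F-18 radioligand (about 20 µCi). Killed at 60 min and regional %ID/g determined. Specific binding = (region activity − cerebellum activity)/cerebellum activity; mean ± SD.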

[3] = species on record: Rattus norvegicus; assay: Regional uptake of [18F]AFA in hippocampus of rat pretreated with compound GBR-12935; n=3; type: functional, organism-based; outline: as §1
[4] = species on record: Rattus norvegicus; assay: Regional uptake of [18F]AFA in hippocampus of rat pretreated with compound citalopram; n=3; type: functional, organism-based; outline: as §1
[5] = species on record: Rattus norvegicus; assay: Regional uptake of [18F]AFA in striatum of rat pretreated with compound nisoxetine; n=3; type: functional, organism-based; outline: as §1
[6] = species on record: Rattus norvegicus; assay: Regional uptake of [18F]AFA in blood of rat pretreated with compound 7d; n=3; type: functional, organism-based
[7] = species on record: Rattus norvegicus; assay: Regional uptake of [18F]AFA in frontal cortex of rat pretreated with compound citalopram; n=3; type: functional, organism-based; outline: as §1
[8] = species on record: Rattus norvegicus; assay: Regional uptake of [18F]AFA in cerebellum of rat pretreated with compound citalopram; n=3; type: functional, organism-based; outline: as §1
[9] = species on record: Rattus norvegicus; assay: Regional uptake of [18F]AFA in cerebellum of rat pretreated with compound 7d; n=3; type: functional, organism-based
[10] = target: Sodium-dependent serotonin transporter (Rattus norvegicus) (UniProt P31652); assay: Specific binding of [18F]AFA in rat hippocampus after citalopram treatment; n=3; type: functional, tissue-based; outline: as §2
[11] = species on record: Rattus norvegicus; assay: Regional uptake of [18F]AFA in thalamus of rat pretreated with compound GBR-12935; n=3; type: functional, organism-based; outline: as §1
[12] = target: Sodium-dependent serotonin transporter (Rattus norvegicus) (UniProt P31652); assay: Specific binding of [18F]AFA in rat frontal cortex after GBR-12935 treatment; n=3; type: functional, tissue-based; outline: as §2
[13] = species on record: Rattus norvegicus; assay: Regional uptake of [18F]-AFA in hypothalamus of rat pretreated with compound nisoxetine; n=3; type: functional, organism-based; outline: as §1
[14] = species on record: Rattus norvegicus; assay: Regional uptake of [18F]AFA in hypothalamus of rat pretreated with compound citalopram; n=3; type: functional, organism-based; outline: as §1
[15] = target: Sodium-dependent serotonin transporter (Rattus norvegicus) (UniProt P31652); assay: Specific binding of [18F]-AFA in rat striatum after nisoxetine treatment; n=3; type: functional, tissue-based; outline: as §2
[16] = target: Sodium-dependent serotonin transporter (Rattus norvegicus) (UniProt P31652); assay: Specific binding of [18F]AFA in rat thalamus after citalopram treatment; n=3; type: functional, tissue-based; outline: as §2
[17] = target: Sodium-dependent serotonin transporter (Rattus norvegicus) (UniProt P31652); assay: Specific binding of [18F]AFA in rat hypothalamus after GBR-12935 treatment; n=3; type: functional, tissue-based; outline: as §2
[18] = species on record: Rattus norvegicus; assay: Regional uptake of [18F]AFA in frontal cortex of rat pretreated with compound GBR-12935; n=3; type: functional, organism-based; outline: as §1
[19] = species on record: Rattus norvegicus; assay: Regional uptake of [18F]AFA in hippocampus of rat pretreated with compound 7d; n=3; type: functional, organism-based
[20] = species on record: Rattus norvegicus; assay: Regional uptake of [18F]AFA in thalamus of rat pretreated with compound citalopram; n=3; type: functional, organism-based; outline: as §1
[21] = target: Sodium-dependent serotonin transporter (Rattus norvegicus) (UniProt P31652); assay: Specific binding in rat hypothalamus at 90 min postinjection in vivo; type: functional, organism-based
Outline: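 Male Sprague-Dawley rats, n=3 per time point, received about 20 µCi of F-18 radioligand in saline iv by tail vein and were killed at 10–120 min. %ID/g was measured with decay and tail-residual correction. Hypothalamic specific binding = (%ID/g hypothalamus − %ID/g cerebellum)/%ID/g cerebellum; mean ± SD.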

[22] = target: Sodium-dependent serotonin transporter (Rattus norvegicus) (UniProt P31652); assay: Specific binding of [18F]AFA in rat hippocampus after GBR-12935 treatment; n=3; type: functional, tissue-based; outline: as §2
[23] = target: Sodium-dependent serotonin transporter (Rattus norvegicus) (UniProt P31652); assay: Specific binding of [18F]AFA in rat striatum after GBR-12935 treatment; n=3; type: functional, tissue-based; outline: as §2
[24] = species on record: Rattus norvegicus; assay: Regional uptake of [18F]AFA in hippocampus of rat pretreated with compound nisoxetine; n=3; type: functional, organism-based; outline: as §1
[25] = species on record: Rattus norvegicus; assay: Regional uptake of [18F]AFA in cerebellum of rat pretreated with compound nisoxetine; n=3; type: functional, organism-based; outline: as §1

Chain of Sodium-dependent serotonin transporter (Rattus norvegicus) (P31652 whole entry): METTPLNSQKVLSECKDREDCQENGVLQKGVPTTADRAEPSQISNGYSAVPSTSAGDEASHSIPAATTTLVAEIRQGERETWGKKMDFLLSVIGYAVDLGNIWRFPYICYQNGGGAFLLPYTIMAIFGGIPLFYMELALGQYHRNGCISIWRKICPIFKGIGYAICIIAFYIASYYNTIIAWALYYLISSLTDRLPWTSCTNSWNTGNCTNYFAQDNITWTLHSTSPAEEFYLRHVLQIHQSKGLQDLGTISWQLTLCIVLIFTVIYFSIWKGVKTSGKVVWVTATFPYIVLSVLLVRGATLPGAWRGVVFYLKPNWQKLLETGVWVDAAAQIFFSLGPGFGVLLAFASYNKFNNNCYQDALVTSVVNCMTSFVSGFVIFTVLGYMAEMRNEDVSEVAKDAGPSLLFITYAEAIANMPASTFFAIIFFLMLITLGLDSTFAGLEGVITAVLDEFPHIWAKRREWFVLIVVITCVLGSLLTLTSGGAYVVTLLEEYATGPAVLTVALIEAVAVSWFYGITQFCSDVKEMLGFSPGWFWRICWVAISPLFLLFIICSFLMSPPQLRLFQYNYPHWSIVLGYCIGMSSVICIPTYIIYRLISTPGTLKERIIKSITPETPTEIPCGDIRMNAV

`CN(C)Cc1ccccc1Sc1ccc(CF)cc1N` showed an Uptake [1] of 0.11 %ID/g, a Specific binding [2] of 0.36 %ID/g and an Uptake [3] of 0.59 %ID/g. It also gave an Uptake [4] of 0.13 %ID/g, an Uptake [5] of 0.58 %ID/g and an Uptake [6] of 0.11 %ID/g. For the same compound, the Uptake [7] was 0.11 %ID/g, the Uptake [8] was 0.08 %ID/g and the Uptake [9] was 0.09 %ID/g. For the same compound, the Specific binding [10] was 0.67 %ID/g, the Uptake [11] was 0.74 %ID/g and the Specific binding [12] was 3.83 %ID/g. The Uptake [13] was 0.73 %ID/g, the Uptake [14] was 0.18 %ID/g and the Specific binding [15] was 3.59 %ID/g. The Specific binding [16] was 1.05 %ID/g, the Specific binding [17] was 5.3 %ID/g and the Uptake [18] was 0.76 %ID/g. It also gave an Uptake [19] of 0.13 %ID/g, an Uptake [20] of 0.16 %ID/g and a Specific binding (dimensionless ratio) [21] of 5.81. It also gave a Specific binding [22] of 3.51 %ID/g, a Specific binding [23] of 4.37 %ID/g and an Uptake [24] of 0.47 %ID/g. The Uptake [25] was 0.13 %ID/g.
